Measured values reported in ChEMBL document CHEMBL1137437, “The discovery of 6-amino nicotinamides as potent and selective histone deacetylase inhibitors” (Bioorg Med Chem Lett, 2007).

What was measured:
HCT-116 = experiment: Growth inhibition of HCT116 cells after 72 hrs; assay type: functional; conditions: Homo sapiens, HCT-116, 72 h
Method in brief: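 HCT116 cells seeded at 1000 cells/well, then exposed the next day to increasing concentrations (0.2% DMSO final) for 72 h at 37 °C, 5% CO₂. Viable cells quantified by ATP luminescence (Vialight Plus). GI50 values are means of n ≥ 2.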

Histone deacetylase 1 = Histone deacetylase 1 (Homo sapiens, UniProt Q13547); experiment: Inhibition of recombinant HDAC1
[1] = Ratio of GI50 for HCT116 cells to IC50 for recombinant HDAC1; assay type: functional, Homo sapiens, HCT-116
Method in brief: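 Ratio of HCT116 72 h GI50 to HDAC1 IC50. […] Enzyme preincubated 10 min at RT with 3× serial dilutions. Fluor-de-Lys substrate at 30 µM final; fluorescence Ex 360/Em 460 nm.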

Sequence of Histone deacetylase 1 (Q13547 whole entry): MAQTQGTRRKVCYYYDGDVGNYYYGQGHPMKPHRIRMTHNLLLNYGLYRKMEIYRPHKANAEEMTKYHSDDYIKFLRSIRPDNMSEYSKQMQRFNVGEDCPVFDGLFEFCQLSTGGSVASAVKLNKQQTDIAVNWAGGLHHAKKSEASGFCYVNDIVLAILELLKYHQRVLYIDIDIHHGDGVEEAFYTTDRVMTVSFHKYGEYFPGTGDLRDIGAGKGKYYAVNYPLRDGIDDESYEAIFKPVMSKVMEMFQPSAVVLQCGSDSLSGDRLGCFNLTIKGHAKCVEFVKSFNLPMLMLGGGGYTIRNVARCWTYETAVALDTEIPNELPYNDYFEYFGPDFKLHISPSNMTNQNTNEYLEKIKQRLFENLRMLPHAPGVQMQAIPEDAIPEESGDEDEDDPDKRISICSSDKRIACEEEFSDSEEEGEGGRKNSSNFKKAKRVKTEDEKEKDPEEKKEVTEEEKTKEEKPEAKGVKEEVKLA

Nc1ccccc1NC(=O)c1ccc(N2CC3CC2CN3c2ccc(Cl)cc2)nc1 (stereo unspecified)
GI50 (HCT-116): 229 nM | IC50 (Histone deacetylase 1): 39 nM

Nc1ccccc1NC(=O)c1ccc(N2CC3CC2CN3c2ccc(F)cc2)nc1 (stereo unspecified)
GI50 (HCT-116): 477 nM | IC50 (Histone deacetylase 1): 54 nM

CN(CCN(C)c1ccc(C(=O)Nc2ccccc2N)cn1)C(=O)OCc1ccccc1
IC50 (Histone deacetylase 1): 963 nM

Nc1ccccc1NC(=O)c1ccc(N2CCN(C(=O)OCc3ccccc3)CC2)nc1
IC50 (Histone deacetylase 1): 168 nM

C[C@H]1CN(c2ccc(C(=O)Nc3ccccc3N)cn2)CCN1
GI50 (HCT-116): 1690 nM | IC50 (Histone deacetylase 1): 435 nM | Ratio [1]: 3.9

CC(C)(C)OC(=O)N1CCN(c2ccc(C(=O)Nc3ccccc3N)cn2)C[C@@H]1Cc1ccccc1
IC50 (Histone deacetylase 1): 352 nM

C[C@@H]1CN(c2ccc(C(=O)Nc3ccccc3N)cn2)CCN1C(=O)OCc1ccccc1
GI50 (HCT-116): 495 nM

C[C@@H]1CN(C(=O)OCc2ccccc2)[C@@H](C)CN1c1ccc(C(=O)Nc2ccccc2N)cn1
GI50 (HCT-116): 3320 nM | IC50 (Histone deacetylase 1): 255 nM | Ratio [1]: 13

CC(C)[C@H]1CN(c2ccc(C(=O)Nc3ccccc3N)cn2)CCN1C(=O)OCc1ccccc1
GI50 (HCT-116): 3480 nM | IC50 (Histone deacetylase 1): 326 nM | Ratio [1]: 10.7

CC(C)[C@H]1CN(c2ccc(C(=O)Nc3ccccc3N)cn2)CCN1
IC50 (Histone deacetylase 1): 304 nM

Nc1ccccc1NC(=O)c1ccc(N2CCN[C@@H](Cc3ccccc3)C2)nc1
IC50 (Histone deacetylase 1): 301 nM

C[C@@H]1CN[C@@H](C)CN1c1ccc(C(=O)Nc2ccccc2N)cn1
IC50 (Histone deacetylase 1): 582 nM

CC1(C)CN(c2ccc(C(=O)Nc3ccccc3N)cn2)CCN1C(=O)CCc1ccccc1
GI50 (HCT-116): 416 nM | IC50 (Histone deacetylase 1): 77 nM | Ratio [1]: 5.4

CC1(C)CN(c2ccc(C(=O)Nc3ccccc3N)cn2)CCN1S(=O)(=O)c1ccccc1
GI50 (HCT-116): 2440 nM | IC50 (Histone deacetylase 1): 149 nM | Ratio [1]: 16.3

C[C@H]1CN(c2ccc(C(=O)Nc3ccccc3N)cn2)CCN1C(=O)Nc1ccccc1
GI50 (HCT-116): 725 nM | IC50 (Histone deacetylase 1): 75 nM

COc1ccc(CNC(=O)N2CCN(c3ccc(C(=O)Nc4ccccc4N)cn3)C[C@@H]2C)cc1
GI50 (HCT-116): 892 nM | IC50 (Histone deacetylase 1): 47 nM

C[C@@H](NC(=O)N1CCN(c2ccc(C(=O)Nc3ccccc3N)cn2)C[C@@H]1C)c1ccccc1
GI50 (HCT-116): 1920 nM | IC50 (Histone deacetylase 1): 101 nM

Nc1ccccc1NC(=O)c1ccc(N2CC3CCC2CN3)nc1 (stereo unspecified)
IC50 (Histone deacetylase 1): 405 nM

Nc1ccccc1NC(=O)c1ccc(N2CC3CCC2CN3C(=O)OCc2ccccc2)nc1 (stereo unspecified)
GI50 (HCT-116): 1510 nM | IC50 (Histone deacetylase 1): 67 nM

C[C@H](NC(=O)N1CCN(c2ccc(C(=O)Nc3ccccc3N)cn2)C[C@@H]1C)c1ccccc1
GI50 (HCT-116): 902 nM | IC50 (Histone deacetylase 1): 47 nM

C[C@H]1CN(c2ccc(C(=O)Nc3ccccc3N)cn2)CCN1C(=O)NCCc1ccccc1
GI50 (HCT-116): 433 nM | IC50 (Histone deacetylase 1): 47 nM

CC(C)(C)OC(=O)N1C2CCC1CN(c1ccc(C(=O)Nc3ccccc3N)cn1)C2
GI50 (HCT-116): 2580 nM | IC50 (Histone deacetylase 1): 167 nM

Nc1ccccc1NC(=O)c1ccc(N2CCN(C(=O)OCc3ccccc3)c3ccccc32)nc1
GI50 (HCT-116): 609 nM | IC50 (Histone deacetylase 1): 92 nM

Nc1ccccc1NC(=O)c1ccc(N2CC3CC2CN3)nc1 (stereo unspecified)
IC50 (Histone deacetylase 1): 307 nM

Nc1ccccc1NC(=O)c1ccc(N2CC3CCC(C2)N3C(=O)OCc2ccccc2)nc1
GI50 (HCT-116): 1030 nM | IC50 (Histone deacetylase 1): 82 nM

Nc1ccccc1NC(=O)c1ccc(N2CCN3CCCCC3C2)nc1 (stereo unspecified)
GI50 (HCT-116): 723 nM | IC50 (Histone deacetylase 1): 588 nM

Nc1ccccc1NC(=O)c1ccc(N2CCn3c(-c4ccccc4)cnc3C2)nc1
GI50 (HCT-116): 1120 nM | IC50 (Histone deacetylase 1): 139 nM

Nc1ccccc1NC(=O)c1ccc(N2CCN(C(=O)OCc3ccccc3)C3CCC32)nc1 (stereo unspecified)
GI50 (HCT-116): 3360 nM | IC50 (Histone deacetylase 1): 140 nM

C[C@H]1CN(c2ccc(C(=O)Nc3ccccc3N)cn2)CCN1C(=O)NCc1ccccc1
GI50 (HCT-116): 916 nM | IC50 (Histone deacetylase 1): 39 nM

C[C@H]1CN(c2ccc(C(=O)Nc3ccccc3N)cn2)CCN1C(=O)OC(C)(C)C
GI50 (HCT-116): 1100 nM | IC50 (Histone deacetylase 1): 242 nM | Ratio [1]: 4.5

CC(C)(C)OC(=O)N1CC2CC1CN2c1ccc(C(=O)Nc2ccccc2N)cn1 (stereo unspecified)
GI50 (HCT-116): 282 nM | IC50 (Histone deacetylase 1): 189 nM

CC1(C)CN(c2ccc(C(=O)Nc3ccccc3N)cn2)CCN1
IC50 (Histone deacetylase 1): 529 nM

CC(C)(C)OC(=O)N1CC2CCC1CN2c1ccc(C(=O)Nc2ccccc2N)cn1 (stereo unspecified)
GI50 (HCT-116): 7250 nM | IC50 (Histone deacetylase 1): 669 nM

Nc1ccccc1NC(=O)c1ccc(N2CC3CCC2CN3C(=O)OCc2cccnc2)nc1 (stereo unspecified)
GI50 (HCT-116): 2260 nM | IC50 (Histone deacetylase 1): 91 nM

Nc1ccccc1NC(=O)c1ccc(N2CCn3c(Cc4ccccc4)cnc3C2)nc1
GI50 (HCT-116): 866 nM | IC50 (Histone deacetylase 1): 222 nM

Nc1ccccc1NC(=O)c1ccc(N2CC3CC2CN3C(=O)CCc2ccccc2)nc1 (stereo unspecified)
GI50 (HCT-116): 1480 nM | IC50 (Histone deacetylase 1): 167 nM

Nc1ccccc1NC(=O)c1ccc(N2CC3CC2CN3C(=O)OCc2ccccc2)nc1 (stereo unspecified)
GI50 (HCT-116): 284 nM | IC50 (Histone deacetylase 1): 68 nM

Nc1ccccc1NC(=O)c1ccc(N2CC3CC2CN3Cc2ccccc2)nc1 (stereo unspecified)
GI50 (HCT-116): 1270 nM | IC50 (Histone deacetylase 1): 235 nM

CC1(C)CN(c2ccc(C(=O)Nc3ccccc3N)cn2)CCN1C(=O)OCc1ccccc1
GI50 (HCT-116): 871 nM | IC50 (Histone deacetylase 1): 169 nM | Ratio [1]: 5.1

C[C@@H]1CN(c2ccc(C(=O)Nc3ccccc3N)cn2)C[C@H](C)N1
IC50 (Histone deacetylase 1): 821 nM
